According to ChEMBL document CHEMBL3244215, “Fluorinated pyrimidine nucleosides. 3. Synthesis and antitumor activity of a series of 5'-deoxy-5-fluoropyrimidine nucleosides” (J Med Chem, 1979):
The source made the active and inactive calls. The calls are words filed in the database; no cut-off is given here.

Legend:
Mus musculus [1] = assay: Toxicity in mouse in po dosed CD1 mouse assessed as leukopenia administered once daily starting shortly post implantation continued for 8 days relative to vehicle-treated control; assay type: organism-based; settings: in vivo, 192 h
Sarcoma-180 [2] = assay: Antitumor activity against mouse Sarcoma 180 cells allografted in CD1 mouse at 200 mg/kg, ip qd administered shortly post implantation continued for 8 days relative to vehicle-treated control; assay type: functional, organism-based; design: dose 200 mg/kg
In short: (§1)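 Compounds dissolved or suspended in H2O, given ip as 1.0 mL shortly after tumor implantation, then daily to eight doses in total. Mice killed 8 days after implantation; tumors excised and weighed. Mean tumor weight of treated mice (T) compared with that of H2O-treated controls (C), expressed as C/T index.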

Sarcoma-180 [3] = assay: Antitumor activity against mouse Sarcoma 180 cells allografted in CD1 mouse at 25 mg/kg, ip qd administered shortly post implantation continued for 8 days relative to vehicle-treated control; assay type: functional, organism-based; design: dose 25 mg/kg; in short: as §1
Sarcoma-180 [4] = assay: Antitumor activity against mouse Sarcoma 180 cells allografted in CD1 mouse at 50 mg/kg, ip qd administered shortly post implantation continued for 8 days relative to vehicle-treated control; assay type: functional, organism-based; design: dose 50 mg/kg; in short: as §1
Sarcoma-180 [5] = assay: Antitumor activity against mouse Sarcoma 180 cells allografted in CD1 mouse at 3.12 to 800 mg/kg, ip qd administered shortly post implantation for 8 days relative to vehicle-treated control; assay type: functional, organism-based
Sarcoma-180 [6] = assay: Antitumor activity against mouse Sarcoma 180 cells allografted in CD1 mouse at 12.5 mg/kg, ip qd administered shortly post implantation continued for 8 days relative to vehicle-treated control; assay type: functional, organism-based; design: dose 12.5 mg/kg; in short: as §1
Sarcoma-180 [7] = assay: Antitumor activity against mouse Sarcoma 180 cells allografted in CD1 mouse at 100 mg/kg, ip qd administered shortly post implantation continued for 8 days relative to vehicle-treated control; assay type: functional, organism-based; design: dose 100 mg/kg; in short: as §1
Mus musculus [8] = assay: Toxicity in mouse in po dosed CD1 mouse assessed as change in body weight administered once daily starting shortly post implantation continued for 8 days relative to vehicle-treated control; assay type: organism-based; settings: in vivo, 192 h
Sarcoma-180 [9] = assay: Antitumor activity against mouse Sarcoma 180 cells allografted in CD1 mouse at 40 mg/kg, ip qd administered shortly post implantation continued for 8 days relative to vehicle-treated control; assay type: functional, organism-based; design: dose 40 mg/kg; in short: as §1
Sarcoma-180 [10] = assay: Antitumor activity against mouse Sarcoma 180 cells allografted in CD1 mouse at 20 mg/kg, ip qd administered shortly post implantation continued for 8 days relative to vehicle-treated control; assay type: functional, organism-based; design: dose 20 mg/kg; in short: as §1

Row | SMILES | Activity (Sarcoma-180 [2]) | Activity (Sarcoma-180 [7]) | also measured
1 | C[C@H]1O[C@@H](n2cc(F)c(=O)[nH]c2=O)[C@H](O)[C@@H]1O [DOXIFLURIDINE] | Active | Active | Activity (Mus musculus [1]): Toxic; Activity (Sarcoma-180 [3]): Active; Activity (Sarcoma-180 [4]): Active; Activity (Sarcoma-180 [5]): Active; Activity (Sarcoma-180 [6]): inactive; Activity (Mus musculus [8]): Toxic
2 | C[C@H]1O[C@@H]2[C@@H](Oc3nc(=O)c(F)cn32)[C@@H]1O | inactive | – | –
3 | C[C@H]1O[C@@H](n2ccc(N)nc2=O)[C@H](O)[C@@H]1O | inactive | – | –
4 | C[C@H]1O[C@@H](n2cc(F)c(N)nc2=O)[C@H]2O[C@H]21 | inactive | – | –
5 | C[C@@H]1O[C@@H](n2cc(F)c(=O)[nH]c2=O)[C@H](O)[C@@H]1O | – | inactive | –
6 | O=c1[nH]c(=O)n([C@H]2C[C@H](O)[C@@H](CO)O2)cc1F [FLOXURIDINE] | – | – | Activity (Mus musculus [1]): Toxic; Activity (Mus musculus [8]): Toxic
7 | C[C@H]1O[C@@H](n2cc(F)c(N)nc2=O)[C@@H](O)[C@@H]1O | – | inactive | –
8 | C[C@H]1O[C@@H](n2cc(F)c(=O)[nH]c2=O)[C@@H](O)[C@H]1O | – | inactive | –
9 | C=C1O[C@@H](n2cc(F)c(=O)[nH]c2=O)[C@H](O)[C@@H]1O | – | inactive | –
10 | C[C@H]1O[C@@H](n2cc(F)c(=O)[nH]c2=O)[C@@H]2OC(C)(C)O[C@@H]21 | inactive | – | –
11 | C[C@H]1O[C@@H](n2cc(F)c(N)nc2=O)[C@H](O)[C@@H]1O | Active | Active | Activity (Sarcoma-180 [3]): Active; Activity (Sarcoma-180 [4]): Active; Activity (Sarcoma-180 [6]): inactive
12 | C[C@H]1O[C@@H](n2cc(F)c(=O)[nH]c2=O)[C@@H](O)[C@@H]1O | – | inactive | –
13 | C[C@H]1O[C@@H]2[C@@H](Oc3nc(N)c(F)c[n+]32)[C@@H]1O | Active | Active | Activity (Sarcoma-180 [9]): Active; Activity (Sarcoma-180 [10]): inactive
14 | C[C@H]1O[C@@H](n2ccc(=O)[nH]c2=O)[C@H](O)[C@@H]1O | inactive | – | –
